Hits are enriched below; roughly 1.3% of the tested compounds scored in any of these assays.
HCV NS3 hel inh: inhibitors of HCV NS3 helicase, primary screen, biochemical, Cy5 molecular beacon fluorescence; Hepatitis C virus NS3 helicase; NS3 helicase DNA unwinding; inhibition, % at 10.9 µM; hit rate 0.56% among 290,000; AID 1800, 2009;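 active = inhibition above the mean of all tested compounds plus 3 SD, set per campaign, cut at about 35% in these data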
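Compound dosing – single dose, 10.9 µM nominal final, DMSO 0.8% final · System – NS3 helicase fragment of HCV · Buffer or medium – MOPS pH 6.5, MgCl2, DTT, Tween20, BSA · Signal – Cy5 beacon fluorescence read at start and 1 h · Also added – annealed dual-labelled DNA beacon duplex, ATP-started · Schedule – 1 h at 25 °C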
Hep lipid drop: inhibitors of hepatocyte lipid droplet formation, primary screen, imaging, high-throughput imaging, BODIPY stain. AML12 mouse hepatocytes, oleate lipid droplets. inhibition, % at 6.5 µM. hit rate 0.4% among 240,000;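 active = lipid droplet intensity inhibited by at least 50%, with more than 500 cells counted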
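Material: mouse AML12 hepatocyte cell line, fixed after treatment; Timing: compound with oleate, overnight; Technique: high-content imaging of BODIPY-stained droplets and DAPI nuclei; Probe or stimulus: oleate, 100 µM final; Dosing: compound at 6.5 µM only.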
core dimer inh: inhibitors of HCV core protein dimerization, primary screen, biochemical, TR-FRET, high-throughput. AID 1899, 2009. inhibition, % at 5 µM. hit rate 0.33% among 300,000. TR-FRET GST/Flag-core106 dimerization, 1536-well;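 active = inhibition above the mean of all tested compounds plus 3 SD, set per screening campaign, cut at about 45% in these data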
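test system = GST/Flag-tagged HCV core106 proteins | probe or stimulus = Eu donor and XL665 acceptor anti-tag antibodies | times = compound-protein-antibody incubation 4 h at 22.5 °C | signal = TR-FRET, excitation 340 nm, emission 617 and 671 nm | measure = percent inhibition of core106 dimerization signal | controls = wells lacking GST-core106 and wells with excess unlabelled core106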
TbMetRS inhib: T. brucei MetRS inhibitors, primary screen, biochemical, luminescence; hit rate 0.4% among 360,000; AID 624268, 2012; methionyl-tRNA synthetase (Trypanosoma brucei brucei); inhibition, % at 11.9 µM; purified T. brucei MetRS, ATP depletion, Kinase-Glo luminescence;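 active = inhibition above a per-plate cutoff of the control wells' mean inhibition plus 3 SD, cut at about 5.5% in these data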
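Dosing: 11.9 µM compound single dose, 0.9% DMSO; Assay system: purified T. brucei MetRS enzyme; Measured by: Kinase-Glo luciferase luminescence reporting remaining unconsumed ATP; Schedule: 15 min plus 2 h at 25 °C.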
NS3 hel confirm: HCV NS3 helicase inhibitors, retest, confirmation, biochemical, Cy5 molecular beacon fluorescence, triplicate; NS3 helicase DNA unwinding; inhibition, % at 10.9 µM; hit rate 31% among 1,600; shares compounds with HCV NS3 hel inh;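 active = inhibition above the mean of all tested compounds plus 3 SD, cutoff set per campaign, cut at about 36% in these data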
DNA FID counter: compounds displacing fluorescent DNA intercalator, artefact control for HCV NS3 helicase inhibitor project, biochemical, FID fluorescence, triplicate; DNA fluorescent intercalator displacement; AID 1945, 2009; inhibition, % at 7.9 µM; shares compounds with HCV NS3 hel inh; hit rate 4% among 1,600; in the data active = inhibition above about 37%;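 also: higher means more displacement of ethidium bromide from the DNA hairpin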
Numbers stand for hits; i = inactive; ? = inconclusive; nt = not tested or not shown.

SMILES	HCV NS3 hel inh	Hep lipid drop	core dimer inh	TbMetRS inhib	NS3 hel confirm	DNA FID counter
O=C(O)c1ccccc1C(=O)c1ccc(Cl)cc1	i	i	i	i	nt	nt
CCCS(=O)(=O)NC(=O)C1(C)CCN(C(=O)c2ccc(C(=O)OC)cc2)C1 (stereo not drawn)	nt	nt	nt	i	nt	nt
O=C(O)c1cc(N/N=C/c2ccc(OCc3ccccc3)cc2)ccc1Cl	42	i	i	i	67	i
CCOC(=O)c1cc2c(=O)n3ccccc3nc2n(Cc2ccco2)c1=NC(=O)c1ccc(OC)cc1OC	51	i	i	i	i	i
Cc1cc(C(=O)NNC(=O)CN2C(=O)NC(C)(c3ccccc3)C2=O)c(C)o1 (stereo not drawn)	nt	nt	i	i	nt	nt
C=CCNc1nc2ccccc2nc1NS(=O)(=O)c1ccc(OC)cc1	i	i	i	i	nt	nt
CC(=O)c1ccc(N(CC(=O)NC2CCCC2)C(=O)CNC(=O)c2cccs2)cc1	37	i	i	i	i	i
COc1cc2ncnc(NCc3ccccc3)c2cc1OC	i	?	i	i	nt	nt
COc1ccc(CCCNC(=O)C2Cc3c(-c4cccc(NC(C)=O)c4)ccnc3O2)cc1 (stereo not drawn)	nt	nt	nt	i	nt	nt
O=C1NC[C@H](CCCCN2C[C@H](Cc3ccccc3)N(CCC3CCCCC3)C(=O)C2=O)N(CCc2ccc(O)cc2)C1=O	nt	nt	nt	i	nt	nt
Cc1c(NC(=O)Cn2[nH]c(=O)c3ccccc3c2=O)c(=O)n(-c2ccccc2)n1C	i	i	i	i	nt	nt
Cc1noc(NS(=O)(=O)c2ccc(NC(=O)Cc3ccc([N+](=O)[O-])cc3)cc2)c1C	42	i	i	i	i	i
COC(=O)[C@]12CCCCC=C1N(Cc1ccco1)C(=O)[C@H](CC(=O)NCc1cccc(C(F)(F)F)c1)C2	nt	nt	nt	i	nt	nt
Cc1ccc(O)c(CP(=O)(c2ccccc2)c2ccccc2)c1	i	i	i	i	nt	nt
C#CCOC(=O)Nc1ccc(=O)n(Cc2c(Cl)cccc2Cl)c1	i	nt	i	i	nt	nt
COc1ccc(NC(=O)CC2C(=O)N(c3ccc(OC)cc3)C(=O)N2C(C)C)cc1 (stereo not drawn)	46	i	i	i	i	i
O=c1oc(Nc2cccc(F)c2)nc2ccccc12	i	nt	i	i	nt	nt
CCCCNC(=O)C[C@@H]1C[C@@]2(C(=O)OCC)CCCC=C2N(Cc2ccccc2)C1=O	nt	nt	nt	i	nt	nt
CCn1c(CN2CCC(C)CC2)nc2cc(S(=O)(=O)N3CCCCC3)ccc21	nt	nt	nt	i	nt	nt
CSc1nnc(-c2ccccc2)c(-c2ccccc2)n1	i	i	i	i	nt	nt
O=C(O)c1cocc1C(=O)O	nt	nt	nt	i	nt	nt
CCOC(=O)C1=C(N)N2C(=O)C(C)SC2=C(C(=O)OCC)C1c1ccc(O)cc1 (stereo not drawn)	39.1	i	i	i	i	i
Cc1cccc(Nc2nnc(SC/C(O)=C(\C#N)c3nc4ccccc4[nH]3)s2)c1C	48.0	i	i	i	i	i
CN(C)c1ccc(C=Nc2ccc(N(C)C)cc2)cc1	37.2	i	i	i	i	i
COc1ccc(NC(=O)c2onc(C)c2Cl)cc1	i	i	i	i	nt	nt
SMILES	HCV NS3 hel inh	Hep lipid drop	core dimer inh	TbMetRS inhib	NS3 hel confirm	DNA FID counter
Cc1nnc2sc(SCC(=O)Nc3nccs3)nn2c1=O	39.5	i	i	i	i	i
O=C(Cn1c(=O)c2sccc2n(Cc2cccc([N+](=O)[O-])c2)c1=O)NCCc1ccccc1	44.4	i	i	i	i	i
Cc1cccc(NC(=O)CC2Nc3cccc4cccc(c34)NC2=O)c1 (stereo not drawn)	45.2	nt	i	i	i	i
O=C(Nc1ccc([N+](=O)[O-])cc1)OC1CCS(=O)(=O)C1 (stereo not drawn)	nt	nt	nt	i	nt	nt
CCCCn1c(NC(C)=O)c(C#N)c2nc3ccccc3nc21	i	nt	i	i	nt	nt
Cc1ccc(S(=O)(=O)N2CCOCC(=O)NCCOCCNC(=O)COCC2)cc1	i	nt	nt	i	nt	nt
CC1CCc2sc3nc(NCc4ccco4)n4ncnc4c3c2C1 (stereo not drawn)	38.8	nt	i	i	i	i
